ChEMBL document CHEMBL1781995, “Acenaphtho[1,2-b]pyrrole-based selective fibroblast growth factor receptors 1 (FGFR1) inhibitors: design, synthesis, and biological activity” (J Med Chem, 2011)
Active and inactive are the calls of the source. The rule behind the calls is not given here.

Experiments:
[1] = target: T1, Fibroblast growth factor receptor 1 (Homo sapiens, UniProt P11362); test: Inhibition of FGFR1 using poly(Glu-Tyr)4:1 as substrate after 60 mins by ELISA
Target sequence in this assay (P11362 whole entry): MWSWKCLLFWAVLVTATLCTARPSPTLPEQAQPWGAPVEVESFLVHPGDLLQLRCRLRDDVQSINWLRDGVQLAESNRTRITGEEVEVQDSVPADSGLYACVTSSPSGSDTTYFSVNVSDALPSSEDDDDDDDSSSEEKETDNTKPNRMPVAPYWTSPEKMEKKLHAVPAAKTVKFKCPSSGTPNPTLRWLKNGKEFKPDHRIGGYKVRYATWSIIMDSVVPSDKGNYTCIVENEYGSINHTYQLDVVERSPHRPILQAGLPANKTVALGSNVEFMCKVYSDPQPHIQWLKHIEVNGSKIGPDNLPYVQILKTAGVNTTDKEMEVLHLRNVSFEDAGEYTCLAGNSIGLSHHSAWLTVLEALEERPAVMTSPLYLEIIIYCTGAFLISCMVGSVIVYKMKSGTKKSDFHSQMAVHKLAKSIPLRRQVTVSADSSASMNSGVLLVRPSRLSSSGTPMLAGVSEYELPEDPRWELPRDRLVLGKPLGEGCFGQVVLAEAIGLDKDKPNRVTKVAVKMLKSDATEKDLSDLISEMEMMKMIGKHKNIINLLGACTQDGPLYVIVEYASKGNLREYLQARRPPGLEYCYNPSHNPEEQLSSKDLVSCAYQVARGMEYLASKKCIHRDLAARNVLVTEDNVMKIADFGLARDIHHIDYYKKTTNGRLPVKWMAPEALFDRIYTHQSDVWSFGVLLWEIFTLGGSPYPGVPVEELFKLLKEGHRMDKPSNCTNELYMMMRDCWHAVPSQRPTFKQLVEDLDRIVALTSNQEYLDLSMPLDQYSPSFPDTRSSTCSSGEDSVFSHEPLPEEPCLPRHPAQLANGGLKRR

T-24 = test: Antiproliferative activity against human T24 cells expressing FGFR after 72 hrs by SRB assay; assay type: functional, cell-based; details: T-24, 72 h
Outline: (§1)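 Cells seeded and grown 24 h, then exposed to increasing compound concentrations for 72 h without medium change. Fixed with cold 10% TCA 1 h at 4 °C, stained 15 min with 4 mg/mL SRB in 1% acetic acid, rinsed, dye dissolved in 10 mM Tris base, A515 read. Inhibition = (1 − A515treated/A515control)×100; IC50 by Logit method from at least three independent tests.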

BXPC-3 = test: Antiproliferative activity against human BxPC3 cells expressing FGFR after 72 hrs by SRB assay; assay type: functional, cell-based; details: BXPC-3, 72 h; outline: as §1
[2] = target: Platelet-derived growth factor receptor alpha (Homo sapiens, UniProt P16234); test: Inhibition of PDGFRalpha using poly(Glu-Tyr)4:1 as substrate after 60 mins by ELISA
Outline: (§2)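 Wells precoated with 20 μg/mL poly(Glu,Tyr)4:1. Detected with PY99 anti-phosphotyrosine, then HRP anti-mouse IgG and o-phenylenediamine/H2O2; stopped with H2SO4, A490. Duplicates per concentration; IC50 from inhibition curves, at least three independent tests.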

[3] = target: Vascular endothelial growth factor receptor 2 (Homo sapiens, UniProt P35968); test: Inhibition of VEGFR2 expressed in Bac-to-Bac Baculovirus expression system using poly(Glu-Tyr)4:1 as substrate after 60 mins by ELISA; outline: as §2
Vascular endothelial growth factor receptor 2, sequence (P35968 whole entry): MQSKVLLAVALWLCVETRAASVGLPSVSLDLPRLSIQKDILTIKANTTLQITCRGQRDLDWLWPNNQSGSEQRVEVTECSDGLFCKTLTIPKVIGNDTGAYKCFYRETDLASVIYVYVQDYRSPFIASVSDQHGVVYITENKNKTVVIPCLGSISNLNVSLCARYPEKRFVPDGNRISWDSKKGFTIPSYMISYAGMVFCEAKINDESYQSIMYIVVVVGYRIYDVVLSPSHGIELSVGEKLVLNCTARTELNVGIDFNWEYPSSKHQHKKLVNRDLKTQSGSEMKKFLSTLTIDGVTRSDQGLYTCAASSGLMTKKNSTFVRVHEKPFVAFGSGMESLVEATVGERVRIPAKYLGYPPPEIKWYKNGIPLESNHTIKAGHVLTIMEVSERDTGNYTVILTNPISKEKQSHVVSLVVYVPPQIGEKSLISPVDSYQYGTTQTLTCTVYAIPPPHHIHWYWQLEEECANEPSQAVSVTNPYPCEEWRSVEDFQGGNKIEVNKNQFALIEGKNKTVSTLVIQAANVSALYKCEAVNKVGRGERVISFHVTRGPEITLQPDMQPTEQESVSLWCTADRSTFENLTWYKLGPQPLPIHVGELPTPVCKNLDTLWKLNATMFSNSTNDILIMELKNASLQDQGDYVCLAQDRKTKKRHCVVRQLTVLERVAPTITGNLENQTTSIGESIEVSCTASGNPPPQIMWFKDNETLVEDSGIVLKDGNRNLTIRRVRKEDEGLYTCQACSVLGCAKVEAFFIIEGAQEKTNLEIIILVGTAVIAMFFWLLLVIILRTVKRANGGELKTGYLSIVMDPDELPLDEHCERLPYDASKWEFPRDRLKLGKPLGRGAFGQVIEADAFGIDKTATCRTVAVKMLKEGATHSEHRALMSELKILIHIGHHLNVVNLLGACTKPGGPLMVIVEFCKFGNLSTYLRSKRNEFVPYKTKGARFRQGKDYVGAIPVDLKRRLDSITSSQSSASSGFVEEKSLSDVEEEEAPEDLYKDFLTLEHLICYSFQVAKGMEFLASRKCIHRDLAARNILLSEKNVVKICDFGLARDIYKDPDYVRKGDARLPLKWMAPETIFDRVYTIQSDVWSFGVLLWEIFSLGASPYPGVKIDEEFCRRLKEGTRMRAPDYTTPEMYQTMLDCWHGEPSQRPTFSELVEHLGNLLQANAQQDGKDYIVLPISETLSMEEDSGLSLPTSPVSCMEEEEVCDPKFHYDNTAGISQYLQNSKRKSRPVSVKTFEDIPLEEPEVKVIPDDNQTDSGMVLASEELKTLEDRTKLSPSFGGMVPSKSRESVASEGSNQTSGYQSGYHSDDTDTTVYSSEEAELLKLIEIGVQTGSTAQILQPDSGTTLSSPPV

[4] = target: Fibroblast growth factor receptor 2 (Homo sapiens, UniProt P21802); test: Inhibition of FGFR2 using poly(Glu-Tyr)4:1 as substrate after 60 mins by ELISA; outline: as §2
[5] = target: Mast/stem cell growth factor receptor Kit (Homo sapiens, UniProt P10721); test: Inhibition of c-kit expressed in Bac-to-Bac Baculovirus expression system using poly(Glu-Tyr)4:1 as substrate after 60 mins by ELISA; outline: as §2
[6] = target: Proto-oncogene tyrosine-protein kinase receptor Ret (Homo sapiens, UniProt P07949); test: Inhibition of RET expressed in Bac-to-Bac Baculovirus expression system using poly(Glu-Tyr)4:1 as substrate after 60 mins by ELISA; outline: as §2
[7] = target: Proto-oncogene tyrosine-protein kinase Src (Homo sapiens, UniProt P12931); test: Inhibition of c-Src expressed in Bac-to-Bac Baculovirus expression system using poly(Glu-Tyr)4:1 as substrate after 60 mins by ELISA; outline: as §2
Ephrin type-A receptor 2 = Ephrin type-A receptor 2 (Homo sapiens, UniProt P29317); test: Inhibition of EphA2 expressed in Bac-to-Bac Baculovirus expression system using poly(Glu-Tyr)4:1 as substrate after 60 mins by ELISA; outline: as §2
[8] = target: Fibroblast growth factor receptor 3 (Homo sapiens, UniProt P22607); test: Inhibition of FGFR3 using poly(Glu-Tyr)4:1 as substrate after 60 mins by ELISA; outline: as §2
Fibroblast growth factor receptor 3, sequence (P22607 whole entry): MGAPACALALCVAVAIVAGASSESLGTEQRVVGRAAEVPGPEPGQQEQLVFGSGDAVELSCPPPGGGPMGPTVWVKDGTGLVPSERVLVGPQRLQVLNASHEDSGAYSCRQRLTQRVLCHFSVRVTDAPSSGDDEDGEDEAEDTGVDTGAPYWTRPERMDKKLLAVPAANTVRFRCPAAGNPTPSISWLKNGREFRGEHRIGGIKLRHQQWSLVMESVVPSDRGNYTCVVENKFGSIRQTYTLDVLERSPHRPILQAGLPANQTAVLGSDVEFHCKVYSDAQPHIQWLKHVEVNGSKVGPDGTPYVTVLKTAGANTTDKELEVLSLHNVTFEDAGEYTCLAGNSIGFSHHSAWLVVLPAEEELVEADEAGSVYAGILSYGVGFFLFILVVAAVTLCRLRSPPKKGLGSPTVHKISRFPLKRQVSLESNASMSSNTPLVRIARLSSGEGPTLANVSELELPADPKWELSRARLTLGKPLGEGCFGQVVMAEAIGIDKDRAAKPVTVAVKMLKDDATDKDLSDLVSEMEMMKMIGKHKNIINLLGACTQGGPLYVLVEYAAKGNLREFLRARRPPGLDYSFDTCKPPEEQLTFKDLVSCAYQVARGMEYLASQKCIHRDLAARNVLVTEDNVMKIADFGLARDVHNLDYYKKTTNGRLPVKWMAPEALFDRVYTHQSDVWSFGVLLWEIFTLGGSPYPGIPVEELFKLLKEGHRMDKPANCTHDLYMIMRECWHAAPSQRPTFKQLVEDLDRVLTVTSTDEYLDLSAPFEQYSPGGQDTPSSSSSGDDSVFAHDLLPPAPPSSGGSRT

[9] = target: Fibroblast growth factor receptor 4 (Homo sapiens, UniProt P22455); test: Inhibition of FGFR4 using poly(Glu-Tyr)4:1 as substrate after 60 mins by ELISA; outline: as §2
[10] = target: Macrophage-stimulating protein receptor (Homo sapiens, UniProt Q04912); test: Inhibition of RON expressed in Bac-to-Bac Baculovirus expression system using poly(Glu-Tyr)4:1 as substrate after 60 mins by ELISA; outline: as §2
Ephrin type-B receptor 2 = target: T2, Ephrin type-B receptor 2 (Homo sapiens, UniProt P29323); test: Inhibition of EphB2 expressed in Bac-to-Bac Baculovirus expression system using poly(Glu-Tyr)4:1 as substrate after 60 mins by ELISA; outline: as §2
T2 sequence (P29323 whole entry): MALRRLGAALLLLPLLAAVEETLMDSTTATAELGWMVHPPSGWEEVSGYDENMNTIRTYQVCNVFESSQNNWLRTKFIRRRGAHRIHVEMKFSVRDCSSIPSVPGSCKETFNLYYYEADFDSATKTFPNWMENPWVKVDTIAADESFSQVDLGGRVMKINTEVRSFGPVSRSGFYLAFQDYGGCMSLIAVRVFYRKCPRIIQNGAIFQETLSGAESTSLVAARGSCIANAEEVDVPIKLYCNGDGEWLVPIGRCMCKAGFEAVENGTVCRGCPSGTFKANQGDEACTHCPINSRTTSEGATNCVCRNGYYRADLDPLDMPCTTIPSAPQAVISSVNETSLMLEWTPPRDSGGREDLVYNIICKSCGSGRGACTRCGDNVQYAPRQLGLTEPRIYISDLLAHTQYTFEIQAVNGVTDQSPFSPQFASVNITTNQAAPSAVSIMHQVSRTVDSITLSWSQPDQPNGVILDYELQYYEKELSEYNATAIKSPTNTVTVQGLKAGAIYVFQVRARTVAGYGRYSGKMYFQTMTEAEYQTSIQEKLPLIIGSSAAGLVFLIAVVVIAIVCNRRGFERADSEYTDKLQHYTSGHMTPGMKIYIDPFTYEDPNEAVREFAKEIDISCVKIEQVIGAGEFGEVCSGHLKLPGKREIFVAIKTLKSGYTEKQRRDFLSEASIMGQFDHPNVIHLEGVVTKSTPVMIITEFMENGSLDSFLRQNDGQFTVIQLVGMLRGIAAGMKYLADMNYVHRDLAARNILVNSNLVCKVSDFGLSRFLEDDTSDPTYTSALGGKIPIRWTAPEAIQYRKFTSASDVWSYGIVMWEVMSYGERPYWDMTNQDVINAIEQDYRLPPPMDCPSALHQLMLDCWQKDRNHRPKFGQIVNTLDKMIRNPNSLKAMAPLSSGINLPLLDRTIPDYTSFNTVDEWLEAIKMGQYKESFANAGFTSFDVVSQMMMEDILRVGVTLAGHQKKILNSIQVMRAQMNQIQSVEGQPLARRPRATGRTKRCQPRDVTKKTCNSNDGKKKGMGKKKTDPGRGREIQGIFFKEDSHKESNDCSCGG

[11] = target: Tyrosine-protein kinase ABL1 (Homo sapiens, UniProt P00519); test: Inhibition of Abl using poly(Glu-Tyr)4:1 as substrate after 60 mins by ELISA; outline: as §2
WI-38 = test: Antiproliferative activity against human WI38 cells expressing FGFR after 72 hrs by SRB assay; assay type: cell-based; details: WI-38, 72 h; outline: as §1
[12] = target: T1, Fibroblast growth factor receptor 1; test: Inhibition of FGFR1 in human BxPC3 cells assessed as reduction of Erk1/2 phosphorylation at 10 uM after 12 hrs by Western blot analysis; assay type: cell-based; details: BXPC-3
Outline: (§3)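 BxPC3 cells plated at 3 × 10^5 per well, serum-starved 24 h, then treated 12 h with compound (1.25, 2.5, 5, 10 μM). Whole-cell lysates run on 10% SDS-PAGE and immunoblotted for phospho-FGFR1 (Tyr653/654), phospho-Erk1/2 (T202/Y204), phospho-Akt and totals, with GAPDH loading control.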
Target sequence in this assay (P11362 22-822 limits assumed): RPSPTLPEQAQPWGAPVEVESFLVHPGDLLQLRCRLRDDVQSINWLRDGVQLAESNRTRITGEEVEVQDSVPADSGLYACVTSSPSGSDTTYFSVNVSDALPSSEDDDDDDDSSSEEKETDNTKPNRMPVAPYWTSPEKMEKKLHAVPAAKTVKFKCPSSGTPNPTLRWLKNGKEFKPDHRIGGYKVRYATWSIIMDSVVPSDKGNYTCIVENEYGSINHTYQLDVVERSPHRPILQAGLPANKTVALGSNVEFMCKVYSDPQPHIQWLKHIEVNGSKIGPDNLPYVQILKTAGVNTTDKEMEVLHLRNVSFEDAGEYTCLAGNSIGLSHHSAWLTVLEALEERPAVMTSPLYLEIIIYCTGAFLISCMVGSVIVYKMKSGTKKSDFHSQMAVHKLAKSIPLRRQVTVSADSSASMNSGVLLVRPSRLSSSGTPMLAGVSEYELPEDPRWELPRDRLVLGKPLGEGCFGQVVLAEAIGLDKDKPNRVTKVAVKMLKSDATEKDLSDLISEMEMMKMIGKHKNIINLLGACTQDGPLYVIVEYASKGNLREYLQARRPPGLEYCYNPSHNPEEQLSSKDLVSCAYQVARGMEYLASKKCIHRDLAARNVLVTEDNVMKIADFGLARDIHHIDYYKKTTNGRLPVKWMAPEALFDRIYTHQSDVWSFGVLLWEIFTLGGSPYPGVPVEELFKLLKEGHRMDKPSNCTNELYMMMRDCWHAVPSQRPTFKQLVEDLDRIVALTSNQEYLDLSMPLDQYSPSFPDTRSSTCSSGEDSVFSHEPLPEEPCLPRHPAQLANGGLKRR

[13] = target: Vascular endothelial growth factor receptor 1 (Homo sapiens, UniProt P17948); test: Inhibition of VEGFR1 using poly(Glu-Tyr)4:1 as substrate measured after 60 mins by ELISA; outline: as §2
[14] = target: Insulin-like growth factor 1 receptor (Homo sapiens, UniProt P08069); test: Inhibition of IGF1R expressed in Bac-to-Bac Baculovirus expression system using poly(Glu-Tyr)4:1 as substrate after 60 mins by ELISA; outline: as §2
[15] = target: T1, Fibroblast growth factor receptor 1; test: Inhibition of FGFR1 in human BxPC3 cells assessed as reduction of Erk1/2 phosphorylation after 12 hrs by Western blot analysis; assay type: cell-based; details: BXPC-3; outline: as §3
Target sequence in this assay (P11362 22-822 limits assumed): as above

[16] = target: Platelet-derived growth factor receptor beta (Homo sapiens, UniProt P09619); test: Inhibition of PDGFRbeta using poly(Glu-Tyr)4:1 as substrate after 60 mins by ELISA; outline: as §2
Platelet-derived growth factor receptor beta, sequence (P09619 whole entry): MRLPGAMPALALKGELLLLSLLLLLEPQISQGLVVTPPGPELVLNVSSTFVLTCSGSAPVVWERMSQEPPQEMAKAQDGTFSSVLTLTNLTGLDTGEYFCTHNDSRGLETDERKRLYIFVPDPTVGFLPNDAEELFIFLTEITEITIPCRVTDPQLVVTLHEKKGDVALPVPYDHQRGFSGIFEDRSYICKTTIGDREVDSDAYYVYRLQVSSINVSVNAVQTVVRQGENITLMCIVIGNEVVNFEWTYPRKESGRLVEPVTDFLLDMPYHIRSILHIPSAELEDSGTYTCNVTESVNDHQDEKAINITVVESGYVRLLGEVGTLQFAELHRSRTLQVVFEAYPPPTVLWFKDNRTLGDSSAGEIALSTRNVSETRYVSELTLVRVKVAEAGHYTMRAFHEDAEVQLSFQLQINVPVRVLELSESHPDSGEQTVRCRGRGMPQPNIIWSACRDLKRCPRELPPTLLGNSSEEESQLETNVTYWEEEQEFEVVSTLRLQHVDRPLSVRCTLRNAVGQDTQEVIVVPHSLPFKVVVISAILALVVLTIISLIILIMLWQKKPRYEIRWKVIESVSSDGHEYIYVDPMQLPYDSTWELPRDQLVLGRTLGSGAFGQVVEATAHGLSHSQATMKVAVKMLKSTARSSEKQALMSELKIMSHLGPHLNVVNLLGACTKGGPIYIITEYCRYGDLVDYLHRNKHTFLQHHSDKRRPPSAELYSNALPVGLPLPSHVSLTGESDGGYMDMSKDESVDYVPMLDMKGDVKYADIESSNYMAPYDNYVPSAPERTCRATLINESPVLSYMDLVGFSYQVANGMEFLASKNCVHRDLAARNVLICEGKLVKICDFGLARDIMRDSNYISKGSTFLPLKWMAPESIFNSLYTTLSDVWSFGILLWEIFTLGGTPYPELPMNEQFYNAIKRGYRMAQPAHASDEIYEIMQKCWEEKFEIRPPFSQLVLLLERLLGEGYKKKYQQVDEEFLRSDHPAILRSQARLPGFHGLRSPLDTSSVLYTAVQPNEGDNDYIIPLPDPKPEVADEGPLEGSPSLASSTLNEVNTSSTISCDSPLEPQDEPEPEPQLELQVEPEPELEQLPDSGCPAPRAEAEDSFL

[17] = target: T1, Fibroblast growth factor receptor 1; test: Inhibition of FGFR1 in human BxPC3 cells assessed as reduction of Akt phosphorylation at 10 uM after 12 hrs by Western blot analysis; assay type: cell-based; details: BXPC-3; outline: as §3
Target sequence in this assay (P11362 22-822 limits assumed): as the sequence (P11362 22-822 limits assumed) above

Calf thymus DNA = test: Binding affinity to calf thymus DNA at 20 uM by circular dichroism assay; assay type: nucleic-acid assay; details: Bos taurus

SMILES | IC50 [1] [µM] | IC50 (T-24) [µM] | IC50 (BXPC-3) [µM] | IC50 (WI-38) [µM] | also measured
CCOC(=O)C1=C2C(=NC1=O)c1cccc3c(SCCO)ccc2c13 | 0.32 | – | – | – | –
CCOC(=O)C1=C2C(=NC1=O)c1cccc3cccc2c13 | 0.074 | 2.9 | 4.7 | 6.2 | IC50 [2]: > 10 µM; IC50 [3]: > 10 µM; IC50 [4]: > 10 µM; IC50 [5]: > 10 µM; IC50 [6]: > 10 µM; IC50 [7]: > 10 µM; IC50 (Ephrin type-A receptor 2): > 10 µM; IC50 [8]: 4.6 µM; IC50 [9]: > 10 µM; IC50 [10]: > 10 µM; IC50 (Ephrin type-B receptor 2): > 10 µM; IC50 [11]: > 10 µM; inhibition [12]: Active; IC50 [13]: 3.2 µM; IC50 [14]: > 10 µM; inhibition [15]: Dose-dependent effect; IC50 [16]: > 10 µM; inhibition [17]: inactive
C=CCSc1ccc2c3c(cccc13)C1=NC(=O)C(C#N)=C12 | > 10 | – | – | – | –
O=C(COC(=O)C1=C2C(=NC1=O)c1cccc3cccc2c13)OCC(F)(F)C(F)(F)F | 0.077 | 19 | 23.3 | 48.3 | –
C=CCOC(=O)C1=C2C(=NC1=O)c1cccc3cccc2c13 | 0.019 | 3.9 | 4.8 | 20.6 | inhibition [15]: Dose-dependent effect; inhibition [17]: inactive
CC(Sc1ccc2c3c(cccc13)C1=NC(=O)C(C#N)=C12)C1(C)CSCO1 (configuration not stated) | 3.6 | – | – | – | –
CC(C)Sc1ccc2c3c(cccc13)C1=NC(=O)C(C#N)=C12 | > 10 | – | – | – | –
N#CC1=C2C(=NC1=O)c1cccc3cccc2c13 | 4.5 | 13.3 | 25 | 21.7 | –
N#CC1=C2C(=NC1=O)c1cccc3c(SCCc4cnccn4)ccc2c13 | > 10 | – | – | – | –
C=CCOC(=O)C1=C2C(=NC1=O)c1cccc3c(SCCC)ccc2c13 | > 10 | 13.1 | 12.9 | 33.2 | Activity (Calf thymus DNA): Active
Cc1c[nH]c(/C=C2\C(=O)Nc3ccccc32)c1CCC(=O)O | 0.334 | – | – | – | –
N#CC1=C2C(=NC1=O)c1cccc3c(SCCN4CCSC4)ccc2c13 | > 10 | – | – | – | –
C=CCSc1ccc2c3c(cccc13)C1=NC(=O)C(C(=O)OCC(=O)SCCC)=C12 | 0.577 | 71.8 | 13.7 | > 100 | –
CCCSc1ccc2c3c(cccc13)C1=NC(=O)C(C(=O)OCC)=C12 | > 10 | 1.7 | 5.8 | 9.6 | Activity (Calf thymus DNA): Active
